Published values gathered from unrelated publications.
Lines come from different studies, so protocols differ.

SMILES | assay | system | setting | quantity | result
C[C@H]1Oc2cc(cnc2N)-c2c(nn(C)c2C#N)CN(C)C(=O)c2ccc(F)cc21 | – | male Sprague-Dawley rat, plasma | oral, 50 mg/kg, single dose | CL/F | 16.7 mL/min/kg
CC(C)[C@@H]1NC(=O)[C@@H](CCCNC(=N)N)NC(=O)[C@H]([C@@H](C)O)NC(=O)[C@@H](CCCCN)NC(=O)[C@H](Cc2ccccc2)NC(=O)[C@@H](Cc2ccccc2)NC1=O | haemolysis | human | 100 µM | haemolysis | < 10%
CCCCCCCCNC(C)C(O)c1ccc(SC(C)C)cc1 (stereo not shown) | haemolysis | human | 50 µM, 3 h | haemolysis | > 18%
C[C@]1(O)CCCN(c2nc(Nc3ccc(S(=O)(=O)N[C@@H]4CCN(CC5CCN(c6ccc(C7CCC(=O)NC7=O)cc6F)CC5)C[C@H]4F)cc3F)ncc2C(F)(F)F)C1 (stereo partly shown) | – | rat, plasma | intravenous, 2 mg/kg | clearance | 12 mL/min/kg
CC(C)[C@@H]1NC(=O)[C@@H](CCCNC(=N)N)NC(=O)[C@H]([C@@H](C)O)NC(=O)[C@@H](C)NC(=O)[C@H](Cc2ccccc2)NC(=O)[C@@H](Cc2ccccc2)NC1=O | haemolysis | human | 100 µM | haemolysis | < 10%
C[C@]1(O)CCCN(c2nc(Nc3ccc(S(=O)(=O)N[C@H]4CC[C@H](CN5CCN(c6ccc(C7CCC(=O)NC7=O)cc6F)CC5)CC4)cc3F)ncc2C(F)(F)F)C1 (stereo partly shown) | – | rat, plasma | intravenous, 2 mg/kg | clearance | 12 mL/min/kg
CC(C)[C@H](N)C(=O)N[C@H](Cc1ccccc1)C(=O)N[C@@H](Cc1ccccc1)C(=O)N[C@H](CCCN)C(=O)N[C@H](C(=O)N[C@H](CCCNC(=N)N)C(=O)O)[C@@H](C)O | haemolysis | human | 100 µM | haemolysis | < 10%
CO[C@H]1C[C@H](O[C@@H]2/C(C)=C/C[C@@H]3C[C@@H](C[C@]4(CC[C@H](C)[C@@H](C5CCCCC5)O4)O3)OC(=O)[C@@H]3C=C(C)/C(=N/O)[C@H]4OC/C(=C\C=C\[C@@H]2C)[C@]43O)O[C@@H](C)[C@@H]1O | haemolysis | human | 50 µM, 3 h | haemolysis | > 18%
C[C@]1(O)CCCN(c2nc(Nc3ccc(S(=O)(=O)N[C@H]4CC[C@H](CN5CCN(c6ccc(C7CCC(=O)NC7=O)c(F)c6)CC5)CC4)cc3F)ncc2C(F)(F)F)C1 (stereo partly shown) | – | rat, plasma | intravenous, 2 mg/kg | clearance | 6 mL/min/kg
CCCc1nc2c(C)cc(-c3nc4ccccc4n3C)cc2n1Cc1ccc(-c2ccccc2C(=O)O)cc1 | – | male Sprague-Dawley rat, plasma | oral, 8 mg/kg, single dose | CL/F | 78 mL/min/kg
